Assay results from ChEMBL document CHEMBL1141647, “Novel ofloxacin derivatives: synthesis, antimycobacterial and toxicological evaluation” (Bioorg Med Chem Lett, 2008).
Converted amounts (≈) assume the structure as drawn.

Columns and labels:
[1] = test system: Mycolicibacterium smegmatis; experiment: Antimycobacterial activity against Mycobacterium smegmatis ATCC 14468 by agar dilution method; assay type: functional
How it was run: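 MC² (M. smegmatis) growth inhibition; MIC99 taken as the lowest concentration giving complete inhibition of bacterial growth, in µM.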

DNA gyrase subunit A = DNA gyrase subunit A (Mycolicibacterium smegmatis, UniProt Q59556); experiment: Inhibition of Mycobacterium smegmatis DNA gyrase
How it was run: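 Inhibition of DNA supercoiling by M. smegmatis (MC²) gyrase, run under standard assay conditions. Varying compound amounts were tested against a fixed amount of enzyme, and IC50 was derived from that series. Relaxed circular DNA served as marker, 5% DMSO as solvent control, and moxifloxacin at 5 µg/mL as positive control.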

[2] = test system: Mycobacterium tuberculosis; experiment: Antimycobacterial activity against Mycobacterium tuberculosis H37Rv by agar dilution method; assay type: functional
How it was run: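 MIC99 was taken as the lowest concentration giving complete inhibition of bacterial growth.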

Vero = experiment: Cytotoxicity against african green monkey Vero cells after 72 hrs by MTT assay; assay type: cell-based; details: Chlorocebus sabaeus
How it was run: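 Vero cells exposed for 72 h; tested up to 62.5 µg/mL. Viability was read as cellular conversion of MTT to formazan, and IC50 was reported in µM.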

Mus musculus [3] = experiment: Phototoxic effect in UV light irradiated mouse assessed as ear thickness at 140 mg/kg, after 96 hrs relative to control; assay type: ADME, organism-based; parameters: dose 140 mg/kg; details: in vivo
How it was run: (§1)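 Mice dosed at 140 mg/kg and exposed to UV immediately after dosing. Irradiation ended at 4 h. Ear thickness (mm) was measured at 0 (pre-dose), 4, 24, 48, 72 and 96 h, left and right ears averaged, mean ± SEM. Comparison was against vehicle controls (0.5% aqueous sodium carboxymethylcellulose, 10 mL/kg) and against the 0 h reading.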

Mus musculus [4] = experiment: Phototoxic effect in UV light irradiated mouse assessed as ear thickness at 140 mg/kg, after 4 hrs relative to control; assay type: ADME, organism-based; parameters: dose 140 mg/kg; details: in vivo; how it was run: as §1
Mus musculus [5] = experiment: Phototoxic effect in UV light irradiated mouse assessed as number of mouse bearing erythema at 140 mg/kg, after 96 hrs relative to control; assay type: ADME, organism-based; parameters: dose 140 mg/kg; details: in vivo
How it was run: (§2)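 Mice received 140 mg/kg and were UV-irradiated immediately after dosing, irradiation ending at 4 h. Both ears were scored for erythema at 0, 4, 24, 48, 72 and 96 h, counted as the number of mice with erythema. Vehicle control was 0.5% aqueous sodium carboxymethylcellulose at 10 mL/kg.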

Mus musculus [6] = experiment: Phototoxic effect in UV light irradiated mouse assessed as number of mouse bearing erythema at 140 mg/kg, after 72 hrs relative to control; assay type: ADME, organism-based; parameters: dose 140 mg/kg; details: in vivo; how it was run: as §2
Mus musculus [7] = experiment: Phototoxic effect in mouse assessed as ear thickness at 140 mg/kg administered before UV light exposure relative to control; assay type: ADME, organism-based; parameters: dose 140 mg/kg; details: in vivo; how it was run: as §1
Mus musculus [8] = experiment: Phototoxic effect in UV light irradiated mouse assessed as ear thickness at 140 mg/kg, after 24 hrs relative to control; assay type: ADME, organism-based; parameters: dose 140 mg/kg; details: in vivo; how it was run: as §1
Mus musculus [9] = experiment: Phototoxic effect in UV light irradiated mouse assessed as number of mouse bearing erythema at 140 mg/kg, after 4 hrs relative to control; assay type: ADME, organism-based; parameters: dose 140 mg/kg; details: in vivo; how it was run: as §2
Mus musculus [10] = experiment: Phototoxic effect in UV light irradiated mouse assessed as ear thickness at 140 mg/kg, after 72 hrs relative to control; assay type: ADME, organism-based; parameters: dose 140 mg/kg; details: in vivo; how it was run: as §1
Mus musculus [11] = experiment: Phototoxic effect in mouse assessed as number of mouse bearing erythema at 140 mg/kg administered before UV light exposure relative to control; assay type: ADME, organism-based; parameters: dose 140 mg/kg; details: in vivo; how it was run: as §2
Mus musculus [12] = experiment: Phototoxic effect in UV light irradiated mouse assessed as number of mouse bearing erythema at 140 mg/kg, after 48 hrs relative to control; assay type: ADME, organism-based; parameters: dose 140 mg/kg; details: in vivo; how it was run: as §2
Mus musculus [13] = experiment: Phototoxic effect in UV light irradiated mouse assessed as number of mouse bearing erythema at 140 mg/kg, after 24 hrs relative to control; assay type: ADME, organism-based; parameters: dose 140 mg/kg; details: in vivo; how it was run: as §2
Mus musculus [14] = experiment: Phototoxic effect in UV light irradiated mouse assessed as ear thickness at 140 mg/kg, after 48 hrs relative to control; assay type: ADME, organism-based; parameters: dose 140 mg/kg; details: in vivo; how it was run: as §1
[15] = test system: Mycobacterium tuberculosis; experiment: Antimycobacterial activity against Mycobacterium tuberculosis ATCC 35801 infected CD1 mouse lungs assessed as viable organisms at 50 mg/kg, ip after 35 days relative to control; assay type: functional; details: route intraperitoneal
How it was run: (§3)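 CD-1 mice infected intravenously with M. tuberculosis ATCC 35801; intraperitoneal treatment started 10 days after inoculation and continued for 10 days. At 35 days postinfection, spleens and right lungs were removed aseptically and viable organisms counted (log CFU). Counts were compared with vehicle-treated controls.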

[16] = test system: Mycobacterium tuberculosis; experiment: Antimycobacterial activity against Mycobacterium tuberculosis ATCC 35801 infected CD1 mouse spleen assessed as viable organisms at 50 mg/kg, ip after 35 days relative to control; assay type: functional; details: route intraperitoneal; how it was run: as §3

Sequence of DNA gyrase subunit A (Q59556 whole entry): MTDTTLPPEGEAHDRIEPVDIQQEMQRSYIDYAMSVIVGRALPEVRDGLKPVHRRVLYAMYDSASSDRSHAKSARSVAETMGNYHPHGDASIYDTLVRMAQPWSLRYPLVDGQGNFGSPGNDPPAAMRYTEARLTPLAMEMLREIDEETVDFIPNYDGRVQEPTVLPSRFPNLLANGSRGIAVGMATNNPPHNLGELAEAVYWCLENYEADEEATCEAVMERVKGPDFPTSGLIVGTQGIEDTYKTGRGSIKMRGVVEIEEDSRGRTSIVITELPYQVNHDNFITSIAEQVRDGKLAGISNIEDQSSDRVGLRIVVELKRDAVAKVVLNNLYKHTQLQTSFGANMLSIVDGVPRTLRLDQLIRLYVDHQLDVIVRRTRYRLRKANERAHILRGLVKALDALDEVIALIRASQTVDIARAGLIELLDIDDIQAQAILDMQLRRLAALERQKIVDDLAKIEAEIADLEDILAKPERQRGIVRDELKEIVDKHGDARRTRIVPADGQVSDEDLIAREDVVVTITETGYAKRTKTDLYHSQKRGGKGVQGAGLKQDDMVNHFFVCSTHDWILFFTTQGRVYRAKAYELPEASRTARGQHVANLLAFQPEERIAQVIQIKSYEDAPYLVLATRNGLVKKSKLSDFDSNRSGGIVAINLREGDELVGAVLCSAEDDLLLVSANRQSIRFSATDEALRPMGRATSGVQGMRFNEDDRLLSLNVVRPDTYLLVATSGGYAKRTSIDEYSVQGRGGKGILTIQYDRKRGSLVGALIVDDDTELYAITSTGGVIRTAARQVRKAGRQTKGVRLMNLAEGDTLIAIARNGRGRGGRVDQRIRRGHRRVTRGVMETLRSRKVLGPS

SMILES | MIC99 [1] [µM] | MIC99 [2] [µM] | IC50 (Vero) [µM] | further results
CC1CN(c2c(F)cc3c(=O)c(C(=O)O)cn4c3c2OCC4C)CC(C)O1 (stereo unspecified) | 4.14 (≈ 1.56 µg/mL) | 4.14 (≈ 1.56 µg/mL) | > 166 | IC50 (DNA gyrase subunit A): > 133 µM
CC1COc2c(N3CCN(Cc4ccc5c(c4)OCO5)CC3)c(F)c([N+](=O)[O-])c3c(=O)c(C(=O)O)cn1c23 (stereo unspecified) | 1.48 (≈ 0.779 µg/mL) | 2.96 (≈ 1.56 µg/mL) | 119 | 
CC1COc2c(N3CCc4ccccc4C3C(=O)NC(C)(C)C)c(F)c([N+](=O)[O-])c3c(=O)c(C(=O)O)cn1c23 (stereo unspecified) | 2.89 (≈ 1.56 µg/mL) | 1.45 (≈ 0.781 µg/mL) | 116 | IC50 (DNA gyrase subunit A): 92.8 µM
CC1COc2c(N3CCC4(CC3)OCCO4)c(F)c(N)c3c(=O)c(C(=O)O)cn1c23 (stereo unspecified) | 11.2 (≈ 4.68 µg/mL) | 3.72 (≈ 1.56 µg/mL) | > 149 | 
CC1COc2c(N3CCN(C(c4ccccc4)c4ccc(Cl)cc4)CC3)c(F)cc3c(=O)c(C(=O)O)cn1c23 (stereo unspecified) | 45.6 (≈ 25 µg/mL) | 5.71 (≈ 3.13 µg/mL) |  | 
CC1COc2c(N3CCSCC3)c(F)c([N+](=O)[O-])c3c(=O)c(C(=O)O)cn1c23 (stereo unspecified) | 1.91 (≈ 0.782 µg/mL) | 1.91 (≈ 0.782 µg/mL) | 153 | IC50 (DNA gyrase subunit A): 122 µM; Activity (Mus musculus [3]): 0.28 mm; Activity (Mus musculus [4]): 0.28 mm; Activity (Mus musculus [5]): Non-toxic; Activity (Mus musculus [6]): Non-toxic; Activity (Mus musculus [7]): 0.25 mm; Activity (Mus musculus [8]): 0.29 mm; Activity (Mus musculus [9]): Non-toxic; Activity (Mus musculus [10]): 0.28 mm; Activity (Mus musculus [11]): Non-toxic; Activity (Mus musculus [12]): Non-toxic; Activity (Mus musculus [13]): Non-toxic; Activity (Mus musculus [14]): 0.29 mm
CC1COc2c(N3CCc4ccccc4C3C(=O)NC(C)(C)C)c(F)cc3c(=O)c(C(=O)O)cn1c23 (stereo unspecified) | 50.7 (≈ 25 µg/mL) | 3.16 (≈ 1.56 µg/mL) | 127 | 
CC1COc2c(N3CCSCC3)c(F)cc3c(=O)c(C(=O)O)cn1c23 (stereo unspecified) | 4.28 (≈ 1.56 µg/mL) | 2.14 (≈ 0.78 µg/mL) | > 172 | IC50 (DNA gyrase subunit A): 110 µM
Cc1onc(-c2c(F)cccc2F)c1C(=O)N1CCN(c2c(F)c([N+](=O)[O-])c3c(=O)c(C(=O)O)cn4c3c2OCC4C)CC1 (stereo unspecified) | 1.27 (≈ 0.779 µg/mL) | 5.1 (≈ 3.13 µg/mL) | 102 | 
CC1COc2c(N3CCN(C)C(c4ccccc4)C3)c(F)c([N+](=O)[O-])c3c(=O)c(C(=O)O)cn1c23 (stereo unspecified) | 6.49 (≈ 3.13 µg/mL) | 3.23 (≈ 1.56 µg/mL) | 130 | 
CC1COc2c(N3CCn4cc(C(=O)O)nc4C3)c(F)c([N+](=O)[O-])c3c(=O)c(C(=O)O)cn1c23 (stereo unspecified) | 6.61 (≈ 3.13 µg/mL) | 0.19 (≈ 0.0899 µg/mL) | 132 | Log10 cfu [15]: 6.08; Log10 cfu [16]: 6.11
CC1COc2c(N3CCC(n4c(=O)[nH]c5cc(Cl)ccc54)CC3)c(F)c([N+](=O)[O-])c3c(=O)c(C(=O)O)cn1c23 (stereo unspecified) | 1.39 (≈ 0.776 µg/mL) | 0.34 (≈ 0.19 µg/mL) | 112 | 
CC1COc2c(N3CCC(O)(c4ccc(Cl)cc4)CC3)c(F)cc3c(=O)c(C(=O)O)cn1c23 (stereo unspecified) | 26.4 (≈ 12.5 µg/mL) | 6.62 (≈ 3.13 µg/mL) |  | 
COc1cc2c(cc1OC)CN(c1c(F)cc3c(=O)c(C(=O)O)cn4c3c1OCC4C)CC2 (stereo unspecified) | 13.8 (≈ 6.25 µg/mL) | 1.72 (≈ 0.782 µg/mL) | > 138 | 
CC1COc2c(N3CCN(C)CC3)c(F)cc3c(=O)c(C(=O)O)cn1c23.Cl (stereo unspecified) |  |  |  | Activity (Mus musculus [3]): 0.35 mm; Activity (Mus musculus [4]): 0.32 mm; Activity (Mus musculus [7]): 0.29 mm; Activity (Mus musculus [8]): 0.29 mm; Activity (Mus musculus [10]): 0.35 mm; Activity (Mus musculus [14]): 0.3 mm
CCn1cc(C(=O)O)c(=O)c2cc(F)c(N3CCNC(C)C3)c(F)c21 (stereo unspecified) [LOMEFLOXACIN] |  |  |  | Activity (Mus musculus [3]): 0.6 mm; Activity (Mus musculus [4]): 0.4 mm; Activity (Mus musculus [5]): Toxic; Activity (Mus musculus [6]): Toxic; Activity (Mus musculus [7]): 0.31 mm; Activity (Mus musculus [8]): 0.48 mm; Activity (Mus musculus [9]): Toxic; Activity (Mus musculus [10]): 0.64 mm; Activity (Mus musculus [11]): Non-toxic; Activity (Mus musculus [12]): Toxic; Activity (Mus musculus [13]): Toxic; Activity (Mus musculus [14]): 0.53 mm
CC1COc2c(N3CCN(C)CC3)c(F)cc3c(=O)c(C(=O)O)cn1c23 (stereo unspecified) [OFLOXACIN] | 2.16 (≈ 0.781 µg/mL) | 2.16 (≈ 0.781 µg/mL) | > 155 | Log10 cfu [15]: 6.61; Log10 cfu [16]: 7.61
